Data set [1] relates to J774. Nature of the data set: Cytotoxicity against mouse J774 cells at 400 uM after 48 hrs by MTT assay. The class given is cell-based. The settings on record: j774, 48 h. In a few lines:
(§1)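 J-774 macrophages seeded at 100.000 cells/well in RPMI 1640 with 20% heat-inactivated FCS, attached 48 h at 37 °C, 5% CO2. Exposed to 100, 200 or 400 µM for 48 h, washed with PBS, then MTT 0.4 mg/mL for 3 h at 37 °C. Formazan dissolved in DMSO, OD595 read. %cytotoxicity corrected for compound-in-medium blanks; triplicate wells, six growth controls.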

Data set [2] has as its system J774. Put plainly: Cytotoxicity against mouse J774 cells after 48 hrs by MTT assay. The class given is cell-based. The settings on record: J774, 48 h. Summed up:
as §1
In general terms: Formazan colour is commonly taken as a measure of viable cells.

A short description of data set [3]: Selectivity index, ratio of IC50 for mouse J774 cells to IC50 for Trypanosoma cruzi Tulahuen 2. The class given is toxicity, cell-based. Conditions: J774 cells (versus Trypanosoma cruzi Tulahuen 2), read-out: Ratio IC50.
In data set [4] the test system is Trypanosoma cruzi. Nature of the data set: Antitrypanosomal activity against Trypanosoma cruzi Tulahuen 2 at 25 uM relative to nifurtimox. The class given is functional. Conditions: read-out: GI. Summed up: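 Epimastigotes of Tulahuen 2 strain exposed to 25 µM compound, up to 1% DMSO. A600 read right after inoculation (day 0) and at day 5. %inhibition = {1 − [(Ap − A0p)/(Ac − A0c)]} × 100 against drug-free control. Means of three independent experiments; nifurtimox as reference drug.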

For data set [5], the system named is Trypanosoma cruzi. Nature of the data set: Antitrypanosomal activity against Trypanosoma cruzi Tulahuen 2. The class given is functional, organism-based. Summed up:
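Epimastigotes of T. cruzi Tulahuen 2 grown with compound, up to 1% DMSO tolerated. Growth followed as absorbance at 600 nm at day 0 and day 5. Percent inhibition taken relative to drug-free control. IC50 determined only for compounds giving >80% inhibition at 25 µM. Means of three independent experiments; nifurtimox reference.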

This is an account of results in ChEMBL document CHEMBL1140888, “Synthesis, trypanocidal activity and docking studies of novel quinoxaline-N-acylhydrazones, designed as cruzain inhibitors candidates” (Bioorg Med Chem, 2009).

Each structure is given as a SMILES string.

`CC(=O)N1CCN(c2ccc(OCC3COC(Cn4ccnc4)(c4ccc(Cl)cc4Cl)O3)cc2)CC1` (centres undefined) [KETOCONAZOLE] gave an Activity in the data set with J774 [1] of 100%. In the data set with J774 [2], this compound registered an IC50 below 50 µM. Besides, in data set [3], the selectivity ratio was below 5.
As to `O=C(N/N=C/c1cccc(Cl)c1)c1nc2ccccc2nc1-c1ccccc1`, the inhibition of growth at 25 µM in the data set with Trypanosoma cruzi [4] was determined as 47%.
On the same count and under the same terms, the result for `O=C(N/N=C/c1ccncc1)c1nc2ccccc2nc1-c1ccccc1` reads 0%.
Consider `O=C(N/N=C/c1ccccc1Cl)c1nc2ccccc2nc1-c1ccccc1`, for which the inhibition of growth at 25 µM with Trypanosoma cruzi [4] worked out at 35%.
Regarding `CC(C)c1ccc(/C=N/NC(=O)c2nc3ccccc3nc2-c2ccccc2)cc1`, in the data set on Trypanosoma cruzi [4], the inhibition of growth at 25 µM is 36%.
As to `O=C(N/N=C/c1ccc(Br)cc1)c1nc2ccccc2nc1-c1ccccc1`, the inhibition of growth at 25 µM in the data set on Trypanosoma cruzi [4] is 40%.
Turning to `O=C(N/N=C/c1ccccn1)c1nc2ccccc2nc1-c1ccccc1`, in the data set on Trypanosoma cruzi [4], the inhibition of growth at 25 µM is 0%.
Take `CN(C)c1ccc(/C=N/NC(=O)c2nc3ccccc3nc2-c2ccccc2)cc1`: the inhibition of growth at 25 µM with Trypanosoma cruzi [4] came to 29%.
Turning to `O=C(N/N=C/c1ccccc1)c1nc2ccccc2nc1-c1ccccc1`, in the data set on Trypanosoma cruzi [4], the inhibition of growth at 25 µM was 3%.
On to `O=C(N/N=C/c1ccc(F)cc1)c1nc2ccccc2nc1-c1ccccc1`, for which, in the data set with Trypanosoma cruzi [4], the inhibition of growth at 25 µM was determined as 22%.
Regarding `CN(C/C=C/C#CC(C)(C)C)Cc1cccc2ccccc12` [TERBINAFINE], in the data set with J774 [1], the Activity is 100%. Inhibition in the data set on J774 [2] was half-maximal at 88 µM (IC50). Further, in data set [3], the selectivity ratio is 5.1.
In the case of `Cc1nc2ccccc2nc1C(=O)N/N=C/c1ccccc1O`, the values for the 50% inhibitory concentration (IC50) in the data set with Trypanosoma cruzi [5] and with J774 [2] were 20 µM and above 400 µM, respectively. Also, the inhibition of growth at 25 µM in the data set with Trypanosoma cruzi [4] is 81%. For the same compound, the Activity with J774 [1] amounted to 12%. The selectivity ratio in data set [3] is above 20.
As to `O=C(N/N=C/c1ccc([N+](=O)[O-])cc1)c1nc2ccccc2nc1-c1ccccc1`, in the data set with Trypanosoma cruzi [4], the inhibition of growth at 25 µM was 19%.
Take `O=C(N/N=C/c1ccc(Cl)cc1)c1nc2ccccc2nc1-c1ccccc1`: in the data set with Trypanosoma cruzi [4], the inhibition of growth at 25 µM was 53%.
On to `O=C(N/N=C/c1ccc(O)cc1)c1nc2ccccc2nc1-c1ccccc1`, for which, in the data set on Trypanosoma cruzi [4], the inhibition of growth at 25 µM stood at 27%.
For the compound `O=C(N/N=C/c1ccco1)c1nc2ccccc2nc1-c1ccccc1`, the inhibition of growth at 25 µM in the data set with Trypanosoma cruzi [4] was 0%.
In the case of `O=C(N/N=C/c1ccccc1O)c1nc2ccccc2nc1-c1ccccc1`, the IC50 in the data set with Trypanosoma cruzi [5] was 15.9 µM; in the data set with J774 [2], above 400 µM. Further, in the data set on Trypanosoma cruzi [4], the inhibition of growth at 25 µM stood at 96%. In the data set with J774 [1], the Activity was found to be 14%. Besides, the selectivity ratio in data set [3] is above 25.2.

The term IC50 denotes the concentration needed to halve the response being measured.
